Article PMC10598825 (JACS Au, 2023)
Numbering of substitutions follows the chain as printed.

Key:
[1] = target: T1, BcTSPO 34/151 double-cysteine variant (Bacillus cereus, UniProt Q81BL7, A34C/C107S/S151C); assay: PpIX degradation activity assay; type: biochemical; details: TSPO 34/151 in nanodiscs, PpIX:TSPO 1:1
T1 sequence (Q81BL7 1-153 A34C/C107S/S151C): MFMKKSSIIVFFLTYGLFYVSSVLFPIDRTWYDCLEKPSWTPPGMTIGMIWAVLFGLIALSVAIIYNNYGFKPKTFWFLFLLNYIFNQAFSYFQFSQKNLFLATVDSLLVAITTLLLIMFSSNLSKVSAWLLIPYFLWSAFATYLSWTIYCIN
Outline: (§1)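 His10-tagged Bacillus cereus TSPO (C107S cysteine-free background) was expressed in E. coli BL21(DE3) pLysS, Ni-purified in β-DDM, then reconstituted into MSP1D1 nanodiscs with POPC:POPE 60:40 (TSPO/MSP/lipid/cholate 1/4/270/540). PpIX and loaded nanodiscs were mixed 1:1 molar in a 1 mm quartz cuvette. Emission at 633 nm was recorded in pulses of 60 s continuous illumination. V0 was taken as the absolute slope of a linear fit to the first three points (~120 s). Triplicate, mean ± SE.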

BcTSPO 34/151-K98E [2] = target: T2, BcTSPO 34/151-K98E (Bacillus cereus, UniProt Q81BL7, A34C/C107S/K98E/S151C); assay: PpIX degradation activity assay; type: biochemical; details: TSPO 34/151-K98E in nanodiscs, PpIX:TSPO 1:1
T2 sequence (Q81BL7 1-153 A34C/K98E/C107S/S151C): T1 sequence (Q81BL7 1-153 A34C/C107S/S151C) with K98E
Outline: as §1

WT BcTSPO = target: T3, WT BcTSPO (Bacillus cereus, UniProt Q81BL7); assay: PpIX degradation activity assay; type: biochemical; details: WT TSPO in nanodiscs, PpIX:TSPO 1:1, light exposure
T3 sequence (Q81BL7 1-153): T1 sequence (Q81BL7 1-153 A34C/C107S/S151C) with C34A, S107C, C151S
Outline: as §1

BcTSPO 34/102-K98E [3] = target: T4, BcTSPO 34/102-K98E (Bacillus cereus, UniProt Q81BL7, A34C/C107S/K98E/L102C); assay: PpIX degradation activity assay; type: biochemical; details: TSPO 34/102-K98E in nanodiscs, PpIX:TSPO 1:1
T4 sequence (Q81BL7 1-153 A34C/K98E/L102C/C107S): T1 sequence (Q81BL7 1-153 A34C/C107S/S151C) with K98E, L102C, C151S
Outline: as §1

BcTSPO S22C-PEG = assay: Tryptophan fluorescence quenching binding assay; set-up: species or system Bacillus cereus; details: DDM-solubilized TSPO S22C conjugated with 5 kDa PEG; higher than WT
BcTSPO 34/151-W138F [4] = target: T5, BcTSPO 34/151-W138F (Bacillus cereus, UniProt Q81BL7, A34C/C107S/S151C/W138F); assay: PpIX degradation activity assay; type: biochemical; details: TSPO 34/151-W138F in nanodiscs, PpIX:TSPO 1:1
T5 sequence (Q81BL7 1-153 A34C/C107S/W138F/S151C): T1 sequence (Q81BL7 1-153 A34C/C107S/S151C) with W138F
Outline: as §1

BcTSPO W138F [5] = target: T6, BcTSPO W138F (Bacillus cereus, UniProt Q81BL7, C107S/W138F); assay: PpIX degradation activity assay; type: biochemical; details: TSPO W138F in nanodiscs, PpIX:TSPO 1:1
T6 sequence (Q81BL7 1-153 C107S/W138F): T1 sequence (Q81BL7 1-153 A34C/C107S/S151C) with C34A, W138F, C151S
Outline: as §1

[6] = target: T7, BcTSPO 23/151 double-cysteine variant (Bacillus cereus, UniProt Q81BL7, C107S/S151C/V23C); assay: PpIX degradation activity assay; type: biochemical; details: TSPO 23/151 in nanodiscs, PpIX:TSPO 1:1
T7 sequence (Q81BL7 1-153 V23C/C107S/S151C): T1 sequence (Q81BL7 1-153 A34C/C107S/S151C) with V23C, C34A
Outline: as §1

BcTSPO 34/102-D33P [7] = target: T8, BcTSPO 34/102-D33P (Bacillus cereus, UniProt Q81BL7, A34C/C107S/D33P/L102C); assay: Tryptophan fluorescence quenching binding assay; details: detergent-solubilized TSPO 34/102-D33P; in words
T8 sequence (Q81BL7 1-153 D33P/A34C/L102C/C107S): T1 sequence (Q81BL7 1-153 A34C/C107S/S151C) with D33P, L102C, C151S

BcTSPO W51F [8] = target: T9, BcTSPO W51F (Bacillus cereus, UniProt Q81BL7, C107S/W51F); assay: PpIX degradation activity assay; type: biochemical; details: TSPO W51F in nanodiscs, PpIX:TSPO 1:1
T9 sequence (Q81BL7 1-153 W51F/C107S): T1 sequence (Q81BL7 1-153 A34C/C107S/S151C) with C34A, W51F, C151S
Outline: as §1

[9] = target: T10, BcTSPO 23/35 double-cysteine variant (Bacillus cereus, UniProt Q81BL7, C107S/L35C/V23C); assay: PpIX degradation activity assay; type: biochemical; details: TSPO 23/35 in nanodiscs, PpIX:TSPO 1:1
T10 sequence (Q81BL7 1-153 V23C/L35C/C107S): T1 sequence (Q81BL7 1-153 A34C/C107S/S151C) with V23C, C34A, L35C, C151S
Outline: as §1

BcTSPO W51F [10] = target: T9, BcTSPO W51F; assay: Tryptophan fluorescence quenching binding assay; details: detergent-solubilized TSPO W51F; in words
BcTSPO 34/151-D33P [11] = target: T11, BcTSPO 34/151-D33P (Bacillus cereus, UniProt Q81BL7, A34C/C107S/D33P/S151C); assay: Tryptophan fluorescence quenching binding assay; details: detergent-solubilized TSPO 34/151-D33P; in words
T11 sequence (Q81BL7 1-153 D33P/A34C/C107S/S151C): T1 sequence (Q81BL7 1-153 A34C/C107S/S151C) with D33P

BcTSPO 34/151-D33P [12] = target: T11, BcTSPO 34/151-D33P; assay: PpIX degradation activity assay; type: biochemical; details: TSPO 34/151-D33P in nanodiscs, PpIX:TSPO 1:1
Outline: as §1

BcTSPO W138F [13] = target: T6, BcTSPO W138F; assay: Tryptophan fluorescence quenching binding assay; details: detergent-solubilized TSPO W138F; in words
BcTSPO 34/102-K98E [14] = target: T4, BcTSPO 34/102-K98E; assay: Tryptophan fluorescence quenching binding assay; details: detergent-solubilized TSPO 34/102-K98E; in words
BcTSPO 34/102-D33P [15] = target: T8, BcTSPO 34/102-D33P; assay: PpIX degradation activity assay; type: biochemical; details: TSPO 34/102-D33P in nanodiscs, PpIX:TSPO 1:1
Outline: as §1

[16] = target: T12, BcTSPO 34/102 double-cysteine variant (Bacillus cereus, UniProt Q81BL7, A34C/C107S/L102C); assay: PpIX degradation activity assay; type: biochemical; details: TSPO 34/102 in nanodiscs, PpIX:TSPO 1:1
T12 sequence (Q81BL7 1-153 A34C/L102C/C107S): T1 sequence (Q81BL7 1-153 A34C/C107S/S151C) with L102C, C151S
Outline: as §1

[17] = target: T10, BcTSPO 23/35 double-cysteine variant; assay: Tryptophan fluorescence quenching binding assay; details: detergent-solubilized TSPO 23/35; in words
BcTSPO 34/151-K98E [18] = target: T2, BcTSPO 34/151-K98E; assay: Tryptophan fluorescence quenching binding assay; details: detergent-solubilized TSPO 34/151-K98E; in words
BcTSPO 34/151-W138F [19] = target: T5, BcTSPO 34/151-W138F; assay: Tryptophan fluorescence quenching binding assay; details: detergent-solubilized TSPO 34/151-W138F; in words

## C=CC1=C(C)c2cc3[nH]c(cc4nc(cc5[nH]c(cc1n2)c(C)c5CCC(=O)O)C(CCC(=O)O)=C4C)c(C)c3C=C [PpIX, protoporphyrin IX]
[1]
  reaction velocity V0 of PpIX degradation: approximately 17 nM/s
BcTSPO 34/151-K98E [2]
  reaction velocity V0 of PpIX degradation: approximately 5 nM/s
WT BcTSPO
  reaction velocity V0 of PpIX degradation: approximately 17 nM/s
BcTSPO 34/102-K98E [3]
  reaction velocity V0 of PpIX degradation: approximately 5 nM/s
BcTSPO S22C-PEG
  Kd value of S22C-PEG relative to that of WT: approximately 10 fold
BcTSPO 34/151-W138F [4]
  reaction velocity V0 of PpIX degradation: below 2 nM/s
BcTSPO W138F [5]
  reaction velocity V0 of PpIX degradation: below 2 nM/s
[6]
  reaction velocity V0 of PpIX degradation: approximately 17 nM/s
BcTSPO 34/102-D33P [7]
  dissociation constant Kd of PpIX compared with WT: much higher
BcTSPO W51F [8]
  reaction velocity V0 of PpIX degradation: approximately 5 nM/s
[9]
  reaction velocity V0 of PpIX degradation: approximately 5 nM/s
BcTSPO W51F [10]
  dissociation constant Kd of PpIX compared with WT: much higher
BcTSPO 34/151-D33P [11]
  dissociation constant Kd of PpIX compared with WT: much higher
BcTSPO 34/151-D33P [12]
  reaction velocity V0 of PpIX degradation: approximately 5 nM/s
BcTSPO W138F [13]
  binding of PpIX compared with WT: as strongly as WT
BcTSPO 34/102-K98E [14]
  dissociation constant Kd of PpIX compared with WT: much higher
BcTSPO 34/102-D33P [15]
  reaction velocity V0 of PpIX degradation: approximately 5 nM/s
[16]
  reaction velocity V0 of PpIX degradation: approximately 17 nM/s
[17]
  dissociation constant Kd of PpIX compared with WT: much higher
BcTSPO 34/151-K98E [18]
  dissociation constant Kd of PpIX compared with WT: much higher
BcTSPO 34/151-W138F [19]
  binding of PpIX compared with WT: as strongly as WT
